# Reference: ChEMBL document CHEMBL5126673, “Inhibition of β-Amyloid Aggregation in Alzheimer's Disease: The Key Role of (Pro)electrophilic Warheads” (ACS Med Chem Lett, 2022)
# Active and inactive are the calls of the source. The calls are words filed in the database; no cut-off is given here.
# Tests used:
# [1] = target: T1, Amyloid-beta precursor protein (Homo sapiens, UniProt P05067); experiment: Binding affinity to HFIP-pretreated amyloid beta (1 to 42) (unknown origin) assessed as lys16-adduct formation by measuring increase in molecular mass at 50 uM measured up to 6 hrs by LC-MS/MS analysis
# How it was run: (§1)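 Aβ42 at 50 μM co-incubated with test compound at 50 μM (1:1) under the ThT assay conditions. Deconvoluted mass spectra were taken at 0, 6 and 24 h. Adducts were scored as new higher-mass species, i.e. mass increments over Aβ42.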
# [2] = Reversible electrochemical behavior of compound assessed as cathodic peak for reconversion of ortho-benzoquinone in 0.2 M phosphate buffer using Ag/AgCl reference electrode by cyclic voltammetry; format: physicochemical
# [3] = target: T1, Amyloid-beta precursor protein; experiment: Inhibition of HFIP-pretreated amyloid beta (1 to 42 ) (unknown origin) self aggregation at 50 uM after 24 hrs by LC-MS/MS analysis relative to control
# How it was run: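 Aβ42 at 50 μM incubated under the ThT assay conditions with or without compound at 50 μM (1:1). Residual monomeric Aβ42 was quantified by MS, and % inhibition was taken against compound-free samples.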
# [4] = Electrochemical behavior of compound assessed as anodic peak for oxidation of catechol group in 0.2 M phosphate buffer using Ag/AgCl reference electrode by cyclic voltammetry; format: physicochemical
# [5] = target: T1, Amyloid-beta precursor protein; experiment: Inhibition of HFIP-pretreated amyloid beta (1 to 42 ) (unknown origin) self aggregation assessed as increase in protein oxidation at 50 uM after 24 hrs by LC-MS/MS analysis
# How it was run: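 Aβ42 incubated with or without compound at an equimolar level under the ThT assay conditions. Oxidized Aβ42 was followed by MS as the ratio of the oxidized-Aβ42 signal to the reserpine internal-standard signal, plotted against incubation time.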
# [6] = target: T1, Amyloid-beta precursor protein; experiment: Inhibition of HFIP-pretreated amyloid beta (1 to 42 ) (unknown origin) self aggregation at 50 uM after 24 hrs by thioflavin-T fluorescence method relative to control
# How it was run: (§2)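 Self-aggregation of 50 μM Aβ42 was measured by ThT fluorescence. Single-point % inhibition used compound at 50 μM (1:1 with Aβ42). IC50 was determined where inhibition exceeded 50%. Values are the mean of two independent experiments, each run in duplicate, ± SEM.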
# [7] = Electrochemical behavior of compound assessed as half wave redox potential in 0.2 M phosphate buffer using Ag/AgCl reference electrode by cyclic voltammetry; format: physicochemical
# [8] = target: T1, Amyloid-beta precursor protein; experiment: Binding affinity to HFIP-pretreated amyloid beta (1 to 42) (unknown origin) assessed as lys16-adduct formation by measuring increase in molecular mass at 50 uM measured at 24 hrs by LC-MS/MS analysis; how it was run: as §1
# SH-SY5Y [9] = experiment: Cytotoxicity against human SH-SY5Y cells assessed as reduction in cell viability at 10 uM measured after 24 hrs by MTT assay relative to control; format: toxicity, cell-based
# How it was run: (§3)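 Human neuroblastoma SH-SY5Y cells were treated with compound at 5 and 10 μM for 24 h. Viability was read by MTT assay.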
# SH-SY5Y [10] = experiment: Cytotoxicity against human SH-SY5Y cells assessed as reduction in cell viability at 5 to 10 uM measured after 24 hrs by MTT assay; format: toxicity, cell-based; conditions: dose 5-10 µM; how it was run: as §3
# [11] = target: T1, Amyloid-beta precursor protein; experiment: Inhibition of HFIP-pretreated amyloid beta (1 to 42) (unknown origin) self aggregation after 24 hrs by thioflavin-T fluorescence method; how it was run: as §2
# T1 sequence (P05067 whole entry): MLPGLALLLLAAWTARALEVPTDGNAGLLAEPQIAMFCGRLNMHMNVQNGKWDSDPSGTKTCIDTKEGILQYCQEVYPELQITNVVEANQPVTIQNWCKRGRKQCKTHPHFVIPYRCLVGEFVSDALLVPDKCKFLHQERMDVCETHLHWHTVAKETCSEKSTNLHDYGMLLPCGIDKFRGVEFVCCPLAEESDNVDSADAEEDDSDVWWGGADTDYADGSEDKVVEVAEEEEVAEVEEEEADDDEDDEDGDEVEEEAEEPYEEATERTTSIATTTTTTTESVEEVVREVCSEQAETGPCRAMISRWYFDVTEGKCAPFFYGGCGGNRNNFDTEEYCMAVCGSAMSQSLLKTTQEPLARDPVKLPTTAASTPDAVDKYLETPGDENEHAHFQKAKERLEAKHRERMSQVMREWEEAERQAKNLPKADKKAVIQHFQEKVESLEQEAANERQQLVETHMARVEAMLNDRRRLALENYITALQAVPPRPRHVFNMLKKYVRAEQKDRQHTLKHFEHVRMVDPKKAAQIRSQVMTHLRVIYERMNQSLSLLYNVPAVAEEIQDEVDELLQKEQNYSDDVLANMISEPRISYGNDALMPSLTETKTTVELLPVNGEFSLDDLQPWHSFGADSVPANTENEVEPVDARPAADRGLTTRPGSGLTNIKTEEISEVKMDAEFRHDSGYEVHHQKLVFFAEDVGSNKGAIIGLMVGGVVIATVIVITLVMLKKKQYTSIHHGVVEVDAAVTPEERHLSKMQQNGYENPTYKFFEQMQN
Activity [1],Activity [2],inhibition [3],Ep [4],inhibition [5],inhibition [6],Activity [7],Activity [8],IC50 [11],SMILES,Activity (SH-SY5Y [9]),Activity (SH-SY5Y [10])
232 Da,Active,43.6%,0.32 V,Active,> 90%,0.1 V,268 Da,,CCCSC(=O)/C=C/c1cc(O)ccc1O,> 50%,
,Active,< 10%,0.76 V,,< 10%,0.66 V,,,CCCSC(=O)/C=C/c1cc(O)cc(O)c1,,Non-Toxic
,Active,,0.19 V,,> 90%,0.1 V,,3.99 µM,CCCSC(=O)/C=C/c1ccc(O)c(O)c1,,Non-Toxic
